Measurements: PubChem BioAssay
Activity calls are given as the source filed them.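 How the source made its calls, unless noted: active means GFP response above 150% of the DMSO level; inconclusive means fewer than 70 events counted for a yeast strain; inactive means the rest.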

How the values were obtained:
[1] = RPL19A-GFP modulators, yeast TOR pathway, confirmation, cell-based, S. cerevisiae, flow cytometry, cherry picks, mother/daughter gates (AID 2270;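 active means GFP response below 50% of the DMSO control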); details: S. cerevisiae RPL19A-GFP strain, 3 h, at 10 µM, stronger effect = lower value, 100 = same GFP as DMSO wells
[2] = LAP4-GFP expression modulators in yeast, confirmation, cell-based, cherry picks, flow cytometry, mother/daughter gates (AID 2271;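 active means GFP response above 150% of the DMSO control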;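 further: ratio of sample to DMSO plate mean so 100% equals DMSO level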); details: S. cerevisiae LAP4-GFP strain, 3 h, at 10 µM, stronger effect = higher value, 100 means same as DMSO control
Procedure, shortened: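 System: GFP-fusion yeast strain | Input: Yeast cells seeded at OD600 of 0.2 | Technique: HT flow cytometry, GFP fluorescence channel | Read-out: % GFP response vs DMSO | Dosing: Single test-compound dose, 10 µM final | Controls: Positive rapamycin (400 ng/mL), negative DMSO | Times: 3 h treatment at 30 °C with rotation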

[3] = modulators of MEP2-GFP levels in yeast, confirmation, S. cerevisiae, flow cytometry GFP, cherry picks (AID 2272;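 active means GFP response above 150% of the DMSO control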;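 further: ratio of well signal to plate DMSO mean so 100% equals DMSO level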); details: S. cerevisiae MEP2-GFP strain, 3 h, at 10 µM, stronger effect = higher value
[4] = AGP1-GFP expression modulators, hit retest, confirmation, cell-based, flow cytometry, S. cerevisiae, cherry picks (AID 2273);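 further: median GFP channel fluorescence over the whole cell population gate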; details: S. cerevisiae AGP1-GFP strain, 3 h, at 10 µM
[5] = modulators of CIT2-GFP expression in yeast, confirmation, S. cerevisiae, GFP fusion, cherry picks, mother/daughter gates (AID 2274); details: S. cerevisiae CIT2-GFP strain, flow cytometry, 3 h, at 10 µM, stronger effect = higher value
[6] = measured here: daughter cell gate
[7] = measured here: mother cell gate
[8] = measured here: daughter cell gate response
[9] = measured here: mother cell gate response

SMILES | GFP response vs DMSO [1] | GFP response vs DMSO [1, 6] [%] | GFP response vs DMSO [1, 7] [%] | GFP response relative to DMSO [2] | GFP response relative to DMSO [2, 8] [%] | GFP response relative to DMSO [2, 9] [%] | GFP response vs DMSO [3] | GFP response, % of DMSO [4] | GFP response, % of DMSO [5] | GFP response, % of DMSO [5, 6] [%] | GFP response, % of DMSO [5, 7] [%]
CC(OC(=O)CSc1ccc([N+](=O)[O-])cc1)C(=O)NCc1ccccc1 (stereo not drawn) | 101% (inactive) | 101 | 101 | 99.8% (inactive) | 102 | 100 | 100% (inactive) | 98% (inactive) | 97.8% (inactive) | 96.5 | 96.6
COCc1nnc(NC(=O)c2ccc(S(=O)(=O)N3CCCCCC3)cc2)o1 | 105% (inactive) | 99.8 | 105 | 105% (inactive) | 97.5 | 107 | 107% (inactive) | 101% (inactive) | 97.3% (inactive) | 97.4 | 96.8
O=S(=O)(/N=C(/Nc1ccc(F)cc1F)c1ccc(Cl)cc1)c1ccccc1 | 101% (inactive) | 101 | 103 | 96.5% (inactive) | 96.5 | 96.5 | 102% (inactive) | 96.9% (inactive) | 96.4% (inactive) | 98.3 | 95.6
O=S(=O)(c1ccc(Oc2ccc(Br)cc2)cc1)N1CCOCC1 | 103% (inactive) | 102 | 103 | 86% (inactive) | 86.4 | 83.7 | 97.5% (inactive) | 90.1% (inactive) | 95% (inactive) | 96.4 | 93.3
Cc1ccc(C2=NN(S(C)(=O)=O)C(c3ccc4nccnc4c3)C2)cc1 (stereo not drawn) | 98.6% (inactive) | 99.4 | 97.6 | 101% (inactive) | 101 | 99.3 | 100% (inactive) | 96.8% (inactive) | 101% (inactive) | 103 | 99.7
COc1ccc(/C=C/C(=O)NC(=S)NNC(=O)c2cnccn2)cc1 | 105% (inactive) | 91.1 | 79.2 | 166% (active) | 120 | 162 | 140% (inactive) | 78.5% (inactive) | 115% (inactive) | 99.1 | 106
COc1ccccc1-c1nnc(NC(=O)c2ccc(S(=O)(=O)N3CCCC3)cc2)o1 | 102% (inactive) | 101 | 104 | 96.2% (inactive) | 98.7 | 97.2 | 102% (inactive) | 98% (inactive) | 107% (inactive) | 105 | 107
COc1cc(/C=N/Nc2nc(C)cc(=O)[nH]2)ccc1O | 100% (inactive) | 104 | 98.8 | 87.2% (inactive) | 89.3 | 86.7 | 106% (inactive) | 105% (inactive) | 117% (inactive) | 121 | 115
O=C(O)CCCn1nc(-c2ccccc2)c2ccccc21 | 99% (inactive) | 98.4 | 100 | 112% (inactive) | 112 | 111 | 103% (inactive) | 101% (inactive) | 103% (inactive) | 106 | 96.8
CCOc1ccc(CNC(=O)CCC(=O)N2Cc3cccc(OC)c3Oc3ncccc32)cc1 | 98.2% (inactive) | 98.6 | 99.8 | 97.9% (inactive) | 99.2 | 96.1 | 100% (inactive) | 96.6% (inactive) | 101% (inactive) | 101 | 99.7
N/C(=N\OC(=O)c1ccccc1Cl)c1ccc(Cl)cc1 | 101% (inactive) | 101 | 101 | 135% (inactive) | 115 | 135 | 108% (inactive) | 77.2% (inactive) | 130% (inactive) | 117 | 132
Cc1ccc(Sc2ncnc3onc(C)c23)cc1 | 95.4% (inactive) | 95.7 | 95.5 | 117% (inactive) | 117 | 117 | 96.8% (inactive) | 99% (inactive) | 105% (inactive) | 105 | 102
Cc1cccn2c(=O)c(/C=C(\C#N)C(=O)NCc3ccco3)c(N3CCOCC3)nc12 | 100% (inactive) | 101 | 99.6 | 97% (inactive) | 97.5 | 96.2 | 99% (inactive) | 98% (inactive) | 100% (inactive) | 103 | 98.1
C[C@@H](C(=O)Nc1nc2ccc(F)cc2s1)N1C(=O)C2CC=CCC2C1=O (stereo partly drawn) | 98.7% (inactive) | 97.8 | 98.5 | 103% (inactive) | 101 | 104 | 102% (inactive) | 99.7% (inactive) | 101% (inactive) | 100 | 100
O=C1ON=C(c2ccccc2)/C1=C\c1ccco1 | 101% (inactive) | 90.8 | 87 | 168% (active) | 143 | 165 | 124% (inactive) | 93.2% (inactive) | 82.2% (inactive) | 89.9 | 70.8
Cc1ccc(S(=O)(=O)N(Cc2ccccc2)Cc2ccco2)cc1 | 102% (inactive) | 103 | 104 | 87.8% (inactive) | 87.9 | 90.1 | 97.8% (inactive) | 97.8% (inactive) | 106% (inactive) | 105 | 104
COc1ccc(NC(=O)/C(Cl)=C(/Cl)S(=O)Cc2ccccc2)cn1 (stereo not drawn) | 104% (inactive) | 114 | 95.5 | 262% (active) | 227 | 243 | 118% (inactive) | 103% (inactive) | 114% (inactive) | 134 | 99.1

SMILES | GFP response vs DMSO [1] | GFP response vs DMSO [1, 6] [%] | GFP response vs DMSO [1, 7] [%] | GFP response relative to DMSO [2] | GFP response relative to DMSO [2, 8] [%] | GFP response relative to DMSO [2, 9] [%] | GFP response vs DMSO [3] | GFP response, % of DMSO [4] | GFP response, % of DMSO [5] | GFP response, % of DMSO [5, 6] [%] | GFP response, % of DMSO [5, 7] [%]
CCOc1cc(N2CCOCC2)c(OCC)cc1NC(=O)C(NC(=O)c1ccco1)C(C)C (stereo not drawn) | 102% (inactive) | 101 | 102 | 91.4% (inactive) | 95.6 | 93.1 | 107% (inactive) | 99.6% (inactive) | 108% (inactive) | 108 | 108
COCCN1C2=C(COC(C)(C)C2)C(=S)NC1c1ccccc1 (stereo not drawn) | 98% (inactive) | 98.9 | 99 | 94.1% (inactive) | 96 | 94 | 107% (inactive) | 99.1% (inactive) | 107% (inactive) | 108 | 108
O=C(O)c1ccccc1C(=O)N1CCN(c2cccc(Cl)c2)CC1 | 97.2% (inactive) | 97 | 98.1 | 100% (inactive) | 97.9 | 96.5 | 97.5% (inactive) | 95.4% (inactive) | 96.4% (inactive) | 98.3 | 95.6
COc1ccc(C(=O)/C=C2/C(=O)Nc3ccccc32)c(OC)c1 | 99.5% (inactive) | 96.7 | 95.2 | 136% (inactive) | 123 | 139 | 97.8% (inactive) | 99.2% (inactive) | 82.2% (inactive) | 83.4 | 77.3
O=[N+]([O-])c1cc(CN2CCN(c3ccccc3)CC2)c(O)c2ncccc12 | 76.4% (inactive) | 108 | 59.5 | 161% (active) | 138 | 165 | 114% (inactive) | 78.8% (inactive) | 97.3% (inactive) | 106 | 88.2
COC(=O)Cn1nc(-c2ccccc2)c2ccccc21 | 92% (inactive) | 88.5 | 92.9 | 106% (inactive) | 101 | 106 | 109% (inactive) | 97.3% (inactive) | 102% (inactive) | 101 | 98.1
COc1ccc(NC(=S)NCCCCCC(=O)C[N+](=O)[O-])cc1 | 96% (inactive) | 96.4 | 96.1 | 90.2% (inactive) | 91.2 | 89.7 | 98.3% (inactive) | 98.7% (inactive) | 99.7% (inactive) | 101 | 97.3
Cc1ccc(/C=C2\SC(=S)N(CC3CCCO3)C2=O)o1 (stereo not drawn) | 93.8% (inactive) | 94.2 | 93.5 | 189% (active) | 167 | 194 | 143% (inactive) | 100% (inactive) | 98.6% (inactive) | 97.6 | 98.2
COc1cc(N2C(=O)C=CC2=O)c(OC)cc1Cl | 85.7% (inactive) | 90 | 75 | 303% (active) | 211 | 272 | 133% (inactive) | 108% (inactive) | 90% (inactive) | 96.5 | 79.4
S=C(Nc1ccc(Cl)cc1)Nc1ccc2cn[nH]c2c1 | 93.9% (inactive) | 96.3 | 93.3 | 106% (inactive) | 108 | 105 | 101% (inactive) | 104% (inactive) | 103% (inactive) | 100 | 104
COc1cccc(C(=O)C(C#N)=C(SC)SC)c1 | 108% (inactive) | 102 | 106 | 123% (inactive) | 108 | 126 | 97.8% (inactive) | 95.7% (inactive) | 80.8% (inactive) | 80.1 | 79.4
Cc1cc(OCc2ccc(C(=O)NN=C3CCCC3)cc2)ccc1Cl | 103% (inactive) | 98.7 | 96.1 | 132% (inactive) | 116 | 135 | 120% (inactive) | 101% (inactive) | 95.2% (inactive) | 91.5 | 89.1
CC(C)Nc1nc(-c2ccccc2)nnc1-c1ccccc1 | 98.5% (inactive) | 98.4 | 97.7 | 107% (inactive) | 102 | 109 | 106% (inactive) | 96.1% (inactive) | 98.6% (inactive) | 97.6 | 98.2
CC(=O)c1ccc(NC(=O)CN2CCC(NC(=O)C3CCCCC3)CC2)cc1 | 102% (inactive) | 102 | 103 | 98.8% (inactive) | 97.9 | 99.5 | 104% (inactive) | 95.6% (inactive) | 96.4% (inactive) | 98.3 | 95.6
COc1cc(NC(=O)c2cccc(F)c2)ccc1NC(=O)c1cc2ccccc2o1 | 97.8% (inactive) | 98.3 | 97.6 | 98.8% (inactive) | 99.3 | 97.5 | 102% (inactive) | 101% (inactive) | 97.8% (inactive) | 98.3 | 95.6
Cc1sc(NC(=O)c2cccs2)nc1-c1ccccc1 | 106% (inactive) | 95.7 | 105 | 110% (inactive) | 106 | 112 | 109% (inactive) | 97.5% (inactive) | 95.9% (inactive) | 93.8 | 95.6
